In brackets after ≈: the same amount, converted by molar mass.
Experiments:
Assay type in all cases: functional
Staphylococcus aureus [1] = assay: Antibacterial activity against Staphylococcus aureus ATCC 25923 by microdilution method
Outline: (§1)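 MIC and MBC were determined by CLSI broth microdilution, in duplicate on at least two occasions. Staphylococci were grown in Mueller-Hinton broth and agar; pneumococci were plated on sheep blood agar.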

Staphylococcus aureus [2] = assay: Antibacterial activity against Staphylococcus aureus 31005 by microdilution method; outline: as §1
Staphylococcus aureus [3] = assay: Antibacterial activity against Staphylococcus aureus 33591 by microdilution method
Outline: (§2)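 MICs in duplicate on at least two occasions by standard CLSI broth microdilution; S. aureus grown and quantified in Mueller-Hinton broth/agar.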

Staphylococcus aureus [4] = assay: Antibacterial activity against Staphylococcus aureus 307109 by microdilution method; outline: as §1
Staphylococcus aureus [5] = assay: Antibacterial activity against Staphylococcus aureus Smith by microdilution method; outline: as §2

COc1cccc(OC)c1C(=O)N[C@@H]1C(=O)N2[C@@H]1SC(C)(C)[C@@H]2C(=O)O [METHICILLIN]
MIC (Staphylococcus aureus [1]): 0.12 µg/mL (≈ 0.315 µM)
MIC (Staphylococcus aureus [2]): 0.12 µg/mL (≈ 0.315 µM)
MIC (Staphylococcus aureus [3]): > 8 µg/mL
MIC (Staphylococcus aureus [4]): > 8 µg/mL
MIC (Staphylococcus aureus [5]): 0.12 µg/mL (≈ 0.315 µM)

— ChEMBL document CHEMBL1145462, “In vivo pharmacodynamic activity of the glycopeptide dalbavancin” (Antimicrob Agents Chemother, 2007)
